Compound activity (PubChem BioAssay)
M1 PAM: human CHRM1 positive allosteric modulation. P11229. CHO-K1 hM1, Fluo-8 calcium fluorescence, ACh EC20; 0% = ACh EC20, 100% = maximal ACh. activation, % at 3 µM. hit rate 0.088% among 360,000. AID 588819; in the data active means activation above about 19%, passing the limit was not always enough
Target sequence (P11229 whole entry, looked up): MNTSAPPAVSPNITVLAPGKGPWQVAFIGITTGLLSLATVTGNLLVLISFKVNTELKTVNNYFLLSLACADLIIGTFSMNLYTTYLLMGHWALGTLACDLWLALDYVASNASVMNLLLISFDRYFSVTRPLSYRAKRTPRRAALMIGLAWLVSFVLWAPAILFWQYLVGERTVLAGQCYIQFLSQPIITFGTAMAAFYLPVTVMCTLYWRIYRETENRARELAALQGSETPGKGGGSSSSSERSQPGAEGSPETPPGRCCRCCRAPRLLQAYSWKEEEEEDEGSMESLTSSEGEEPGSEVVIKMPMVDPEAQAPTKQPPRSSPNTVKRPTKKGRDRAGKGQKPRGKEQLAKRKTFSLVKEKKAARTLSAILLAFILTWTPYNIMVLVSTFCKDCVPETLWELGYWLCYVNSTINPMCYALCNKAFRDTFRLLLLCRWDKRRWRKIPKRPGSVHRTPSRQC
CHRM1 agonist: human M1 muscarinic receptor agonism; P11229; CHO-K1 hM1, Fluo-8 calcium fluorescence, agonist mode; 0% DMSO, 100% acetylcholine EC100; activation, % at 3 µM; hit rate 0.33% among 360,000; AID 588814;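 active means activation above the run's mean compound activation plus 3 SD, cut at about 16% in these data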;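 further: peak over basal fluorescence ratio within a 140 s kinetic read after compound addition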
CHRM5 PAM: potentiates acetylcholine response at human M5 receptor. P08912. CHO-K1 hM5, Fluo-8 calcium, ACh EC20 PAM; 0% = ACh EC20, 100% = ACh EC100. activation, % at 3 µM. hit rate 0.3% among 360,000;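 active means activation above the run cutoff, the mean activation of all test compounds plus 3 SD, cut at about 18% in these data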
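system = human M5 receptor in CHO-K1 cells | reagent = EC20 acetylcholine as agonist stimulus | compound dosing = single-point, 3 µM nominal | incubation = Fluo-8 loading 80 min at 37 °C plus 30 min room temperature | detection = Fluo-8 calcium dye fluorescence, kinetic read | benchmarks = low control EC20 acetylcholine (0%), high control EC100 acetylcholine (100%)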
CHRM5 antagonist: antagonists of human muscarinic M5 receptor (CHRM5); P08912; inhibition, % at 3 µM; hit rate 0.59% among 360,000; CHO-hM5 cells, Fluo-8 calcium fluorescence, ACh EC80; AID 624040;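 active means inhibition above a per-plate cutoff, the mean of that plate's test compounds plus 3 SD, cut at about 27% in these data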;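 further: 0% = acetylcholine EC80 with DMSO and 100% = DMSO without agonist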
CHRM5 agonist: CHRM5 agonism in calcium assay; P08912; CHO-K1 hM5 cells, Fluo-8 calcium fluorescence; 0% DMSO wells, 100% maximal acetylcholine response; activation, % at 3 µM; hit rate 0.19% among 360,000;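 active means activation above the run's mean over test compounds plus 3 SD, cut at about 23% in these data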;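 further: signal is peak over basal fluorescence ratio across the kinetic read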
CHRM1 antagonist: human CHRM1 antagonism; P11229; CHO-K1 hM1, Fluo-8 calcium fluorescence, ACh EC80 antagonist; inhibition, % at 3 µM; hit rate 1.3% among 360,000;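 active means percent inhibition above its own plate's cutoff, namely the mean of that plate's compound wells plus 3 SD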;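 further: peak over basal fluorescence ratio during 140 s after agonist addition; 0% = ACh EC80 plus DMSO and 100% = DMSO alone without agonist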
Active calls of the source: *. In the library only some 2% were active in any assay of this set; here they are far more common.

SMILES	M1 PAM	CHRM1 agonist	CHRM5 PAM	CHRM5 antagonist	CHRM5 agonist	CHRM1 antagonist
COc1cccc(NC(=O)N2CCC(NC(=O)C3CCCCC3)CC2)c1	28.4*	-2.2	0.8	0.6	-0.9	-0.7
Cn1c(NCC2CCCCC2)nc2cc(-c3ccsc3)sc2c1=O	5.1	-1.4	1.4	-2.6	0.0	-17.1
COc1cccc(C(=O)NCCS(=O)(=O)N2CCCC(C)C2)c1 (stereo not given)	-5.0	-2.4	-4.2	1.4	1.1	-1.8
C[N+](C)(C)CCCCCC(=O)/C=N/O	-1.9	29.4*	0.0	-7.4	19.7	-7.4
Cc1c(NC(=O)CSc2nnc(-c3ccccc3F)o2)c(=O)n(-c2ccccc2)n1C	4.5	-5.9	-2.6	-4.2	2.3	-8.5
COc1ccc(CCNc2ncnc3c2oc2ccccc23)cc1OC	-18.8	2.2	-16.1	50.3*	6.7	39.8*
CCOC(=O)C1CCCN(C/C=C/c2ccccc2[N+](=O)[O-])C1 (stereo not given)	-15.7	-6.7	-2.5	1.5	-12.7	27.6*
CCCOc1ccc(NC(=O)c2c(-c3ccccc3)noc2C)cc1	10.3	-2.0	2.7	2.9	-1.0	-12.1
O=C(Cc1ccc(NC2=NC3CS(=O)(=O)CC3S2)cc1)NCc1ccccc1 (stereo not given)	1.2	-2.8	1.9	1.3	1.7	-2.0
Oc1ccc(N2CCN(Cc3ccc(OCCCN4CCCCC4)cc3)CC2)cc1	-15.8	-10.6	-15.8	3.2	-3.0	7.1
C=CCc1ccccc1OCC(O)CN1CCN(C(=O)OCC)CC1 (stereo not given)	-20.7	43.0*	-3.5	6.9	-10.2	28.0
COc1cc(OC)c(NC(=O)CCNC(=O)Cn2cnc3ccccc3c2=O)cc1Cl	25.6*	3.1	3.9	-6.3	-3.1	-36.2
Cn1c(=O)c2c(nc(NCc3ccco3)n2C/C=C/c2ccccc2)n(C)c1=O	-10.1	-0.3	-1.9	5.0	3.7	31.8*
COc1ccc(CCNC(=O)Nc2nnc([C@H]3C[C@H](O)[C@@H](CO)O3)s2)cc1OC	6.8	-2.3	-2.2	6.2	-0.6	-19.8
CC1(C(=O)NCCC#N)CCN1C(=O)C1(c2ccccc2)CC1 (stereo not given)	12.4	4.7	0.8	6.2	0.3	-3.6
